Screens as filed in PubChem.
Most compounds without a hit are left out; they make up all but 3% or so of the library.
PKD1 inh: blocks activity of human protein kinase D1; Q15139; inhibition, % (no concentration beside the values); hit rate 0.056% among 200,000; PKD1 kinase fluorescence polarization assay; in the data active means inhibition above about 50%
Cl transport mod: modulators of human KCC2 chloride dependent transport; Q9H2X9; KCC2 cells, thallium flux FluoZin-2 fluorescence; B-score of Tl+ flux slope (higher = more flux/activation; lower = inhibition) at 10 µM; hit rate 2.2% among 190,000; AID 1456;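 active means thallium flux slope and its plate-corrected score both differing from the plate sample mean at a set confidence after two filtering rounds, in either direction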;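 further: slope of fluorescence scaled to starting intensity during 10 to 20 s after thallium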
Rad51 HR inh: blocks human Rad51 in homologous recombination. Q06609. hRad51 DNA strand exchange, fluorescence dequenching. inhibition, % at 10 µM. hit rate 0.085% among 200,000. AID 1385;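 active means inhibition above 40% at the single screening dose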;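 further: 0% = DMSO control wells and 100% = blanks with heterologous ssDNA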
Target sequence (Q06609 whole entry, looked up): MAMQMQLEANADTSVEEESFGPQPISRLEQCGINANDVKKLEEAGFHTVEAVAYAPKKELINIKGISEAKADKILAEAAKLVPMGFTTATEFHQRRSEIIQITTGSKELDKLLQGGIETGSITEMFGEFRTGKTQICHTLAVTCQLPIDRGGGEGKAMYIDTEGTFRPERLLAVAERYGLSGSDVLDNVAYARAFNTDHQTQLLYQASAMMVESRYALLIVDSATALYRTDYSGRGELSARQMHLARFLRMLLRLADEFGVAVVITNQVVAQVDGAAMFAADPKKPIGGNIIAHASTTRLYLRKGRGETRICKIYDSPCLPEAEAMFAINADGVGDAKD
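System: human Rad51 nucleoprotein filaments preassembled on unlabelled ssDNA. Reagent: labelled 47-mer dsDNA for strand exchange. Schedule: 30-min compound preincubation and 15-min exchange, both room temperature. Measured by: FRET fluorescence dequenching, excitation 485 nm, emission 520 nm. Read-out: Fluorescence-based percent inhibition, control- and blank-normalised. Benchmarks: plate controls and plate blanks.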
ROMK primary: human ROMK K+ channel modulation, primary screen; P48048; Tet-inducible ROMK, thallium flux fluorescence; actives lie on both sides; B-score at 10 µM; hit rate 2% among 130,000; AID 1918;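 active means signal ratio slope over the read window, or its plate-corrected B-score, at least 3 SD from the plate mean, either direction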;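 further: B-score of the F/F0 ratio slope over 7 to 12 s after thallium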
ROMK hit retest: confirmation of human ROMK potassium channel modulators; AID 1917; ROMK thallium flux, fluorescence ratio; stronger effect = lower value; normalized thallium flux (F/F0 slope) at 10 µM; shares compounds with ROMK primary; hit rate 54% among 3,000;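 active means Flux at 10 µM at least 3 SD below or above vehicle control mean in one or both replicates; inconclusive means no clear call, values can overlap the other calls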
The depositor's hits bear a star; i = inactive; ? = inconclusive; . = not tested or not shown.

SMILES	PKD1 inh	Cl transport mod	Rad51 HR inh	ROMK primary	ROMK hit retest
CC(C)Cc1ccc(C(C)NC(=O)c2ccc(=O)[nH]c2)cc1 (stereo not given)	-8	-0.056	6	-1.4	.
COc1ccccc1C/C(N)=N/OC(=O)c1ccc2c(c1)OCO2	1	.	-1	-3.1*	0.072
O=C(Cn1cc(C(F)(F)F)ccc1=O)N/N=C/c1cccc(Cl)c1	-1	0.37	.	-0.17	.
COc1cc(CNCCNC(=O)c2nonc2N)ccc1OCc1ccc(Cl)cc1	-4	0.64	-4	-3.1*	0.053*
COCCCNC(=O)C1CCN(S(=O)(=O)c2c(C)noc2/C=C\c2ccc(OC)cc2)CC1	-8	-0.15	-4	.	.
CC(=O)N1CCN(c2ccccc2NC(=O)COc2cc(C)ccc2C(C)C)CC1	-8	.	11	.	0.078
CC(C)OCCCNC(=O)c1ccc(Br)cc1	-1	0.64	1	.	.
O=C1c2cccc3c(N4CCCCC4)ccc(c23)C(=O)N1c1cccc(O)c1	-9	0.58	i	-3.6*	?
Cc1ccc(N=Cc2cc(Br)cc(Cl)c2O)cc1	-2	0.89	.	3.4*	0.1*
COc1ccc(NC(=O)COC(=O)CCCc2c[nH]c3ccccc23)cc1OC	-7	-0.91	-4	.	.
CN(C)S(=O)(=O)c1cccc(NC(=O)CCNC(=O)c2ccccc2Cl)c1	7	1	-12	.	.
CC(NC(=S)Nc1ccccc1C(F)(F)F)C1CC2CCC1C2 (stereo not given)	0	i	-2	-0.76	.
Cn1nc(C(=O)N2CCN(C(c3ccccc3)c3ccccc3)CC2)c2ccccc2c1=O	.	-0.2	-27	.	0.06*
O=C(NC(c1ccccc1)c1ccccc1)c1ccc(=O)[nH]n1	1	0.33	-17	0.5	.
COc1ccc2c(c1)[nH]c1c(N3CCN(Cc4ccc5c(c4)OCO5)CC3)ncnc12	-53	.	-2	-1.7	.
COCCNC(=O)/C(C#N)=C/c1cccs1	.	0.34	13	.	.
CCN(CC)c1ccc(/C=c2\sc3nc4ccccc4n3c2=O)c(O)c1	2	i	-98	-4.8*	0.03*
O=C(O)CCCCCCC1C(=O)NC(=O)N1CCC(O)C1CCCCC1 (stereo not given)	1	-1.8	2	4*	?
COc1ccc(CCCC(=O)NCc2ccccc2)cc1C	-1	-0.29	-5	4*	0.088
O=C(Cc1n[nH]c(=O)[nH]c1=O)N/N=C/CCc1ccccc1	.	0.35	14	0.16	.
Cc1ccc2c(C(=O)N3CCN(c4ccccc4)CC3)cc(-c3cccnc3)nc2c1C	3	-1.5	9	1.9*	0.078
S=C(Nc1ccc(Oc2ccccc2)cc1)N1CCN(c2ccccn2)CC1	-5	0.014	-22	2.6*	0.082
COCCN1C(=O)N[C@@H](c2cccs2)C(C(C)=O)=C1C	.	.	5	.	.
COc1ccc(CSc2nc(C)[nH]c2[N+](=O)[O-])cc1[N+](=O)[O-]	.	-1.4	20	.	.
Cc1cc(Br)cn2ccnc12	1	0.095	.	1.2*	0.08
SMILES	PKD1 inh	Cl transport mod	Rad51 HR inh	ROMK primary	ROMK hit retest
Cn1c(-c2ccc3c(c2)OCO3)cnc1NCc1cccc(Cl)c1	-2	-0.69	0	-4.8*	0.065*
CC(C)Cc1cc(C(=O)N2CCN(C(c3ccccc3)c3ccccc3)CC2)no1	12	0.083	-3	.	0.062*
CCc1ccc(-n2c(=O)c3c(C)c(C)sc3n(CC(=O)NCC3CCCO3)c2=O)cc1 (stereo not given)	-1	-0.59	5	1.2	.
Cc1ccc(C)c2nc3sc(C(=O)O)cc3cc12	7	-0.94	3	0.052	.
Cc1ccsc1/C=N/NC(=O)c1cc(-c2ccncc2)nc2ccccc12	9	.	-5	4.8*	?
C=CCN(Cc1cn(C)nc1-c1cccc(Cl)c1)C1CCS(=O)(=O)C1 (stereo not given)	-2	-1.2	20	0.027	.
O=C(/C=C/c1ccco1)Nc1ccccn1	-4	1.2	.	1.8*	0.085
COC(=O)c1cc(NC(=O)c2ccccc2)c(=O)oc1C/C=N\OCc1ccc(Cl)cc1Cl	-2	1.4	-15	-2.8*	0.065*
COc1ccc(-n2cnnc2SCC(=O)NC2CCCc3ccccc32)cc1 (stereo not given)	2	-0.81	9	.	.
C=CCN1C(=O)c2cccc3c(N4CCCCC4)ccc(c23)C1=O	-1	0.42	i	.	.
CCN(CC)CCCn1c(=S)[nH]c2ncccc2c1=O	0	1.2	-4	-0.52	.
Cc1ccc2cc3c(N)c(C(=O)N4CC(=O)Nc5ccccc54)sc3nc2c1	-6	-1.8	.	.	0.046*
Cn1c(SCc2nnc3n2CCCCC3)nc2ccccc21	-6	0.29	7	.	0.081
COCc1cc(C)nc(SCC(=O)c2ccc(O)c(O)c2)c1C#N	0	.	2	1.7*	0.077
COc1ccc(CNC(=O)C2CC(c3ccc(OC)cc3)=NO2)cc1 (stereo not given)	-1	-0.24	-1	.	.
Cc1cccnc1NC1(C(F)(F)F)N=C(c2ccccc2)NC1=O (stereo not given)	2	.	-5	.	.
COCCCNC(=O)CC1C(=O)N(Cc2ccccc2)C(C)c2nc3ccccc3n21 (stereo not given)	5	1.3	5	-4.4*	0.089
COc1ccc(-n2c(SCc3nnc(-c4ccccc4)o3)nnc2-c2ccccc2)cc1	-11	-0.33	1	.	0.064*
Oc1ccc(N=Nc2n[nH]c(-c3ccc(Cl)cc3)n2)cc1	-1	-0.33	-1	0.31	.
Cc1cccc(C)c1OCC(=O)Nc1cccc(-c2nnc(-c3ccccc3)o2)c1	-5	-0.71	-1	-1.8	.
COC(=O)c1onc(-c2c(Cl)cccc2Cl)c1C(=O)OC	.	.	10	.	.
COCc1cc(C)nc(SCC[N+](C)(C)CC(=O)c2ccccc2)c1C#N	-2	0.47	14	0.72	.
CC(C)N1CCC(N2CCN(CC#Cc3ccccc3)CC2CCO)CC1 (stereo not given)	7	.	.	0.0093	.
Cc1ccc2c(c1)nnn2C1CCN(CC(=O)Nc2ccccc2N2CCOCC2)CC1	0	.	-1	-4.2*	0.055*
O=C(Nc1nccs1)c1cc(Cl)nc2ccccc12	.	0.71	-24	.	0.078
CCSc1nc(O)cc(=O)[nH]1	.	.	17	.	.
Cc1ccc(C(C)C)c(OCC(=O)NN=C(CCl)CCl)c1	.	0.22	.	-4.6*	0.06*
